# Legend:
# [1] = organism: Rattus norvegicus; assay: Tissue (intestine) distribution in Albino male CD rats after 5 minutes expressed as percent of injected dose per gram of organ.; format: ADME, organism-based; settings: in vivo
# How it was run: (§1)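 Radioligand given in saline into tail vein of male albino CD rats (225-250 g); 100-200 µCi per animal, 1-2 Ci/µmol at injection depending on radioligand. Three rats per time point were decapitated under light ether anaesthesia. Blood, plasma, brain regions and washed organs were weighed and gamma-counted. Uptake is %I.D./g tissue, mean ± SD.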
# [2] = organism: Rattus norvegicus; assay: Tissue (plasma) distribution in Albino male CD rats after 30 minutes expressed as percent of injected dose per gram of organ.; format: ADME, organism-based; settings: in vivo, 0.5 h
# How it was run: (§2)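 Male albino CD rats (225-250 g) received the 11C-labelled radioligand in saline by tail-vein injection. Three rats per time point were decapitated under light ether anaesthesia at 5, 15, 30, 60 or 90 min. Blood was collected heparinized and plasma separated by centrifugation. The pituitary was dissected from the brain. Lung, liver (three-lobe pieces) and right deltoid muscle were sampled, washed in cold saline, gamma-counted and weighed. Results are %I.D./g.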
# [3] = organism: Rattus norvegicus; assay: Tissue (liver) distribution in Albino male CD rats after 90 minutes expressed as percent of injected dose per gram of organ.; format: ADME, organism-based; settings: in vivo, 1.5 h; how it was run: as §2
# [4] = molecular target: Translocator protein (Rattus norvegicus) (UniProt P16257); assay: Tissue (blood) concentration of radioactivity at 30 min post-injection into Albino male CD rats after pretreatment with cold PK 11195.; format: functional, tissue-based
# How it was run: (§3)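 Separate groups of five rats received tail-vein PK 11195 (1.4-1.6 mg; 5 mg/kg) in 30 µL DMSO:EtOH 1:1, or vehicle alone, immediately before iv radioligand (90-170 µCi in saline, 0.9-1 Ci/µmol). Rats were decapitated at 30 min and tissues gamma-counted; values are %I.D./g.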
# [5] = organism: Rattus norvegicus; assay: Tissue (blood) distribution in Albino male CD rats after 90 minutes expressed as percent of injected dose per gram of organ.; format: ADME, organism-based; settings: in vivo, 1.5 h; how it was run: as §1
# [6] = organism: Rattus norvegicus; assay: Tissue (intestine) distribution in Albino male CD rats after 30 minutes expressed as percent of injected dose per gram of organ.; format: ADME, organism-based; settings: in vivo, 0.5 h; how it was run: as §1
# [7] = organism: Rattus norvegicus; assay: Tissue (lung) distribution in Albino male CD rats after 5 minutes expressed as percent of injected dose per gram of organ.; format: ADME, organism-based; settings: in vivo; how it was run: as §2
# [8] = organism: Rattus norvegicus; assay: Tissue (blood) distribution in Albino male CD rats after 5 minutes expressed as percent of injected dose per gram of organ.; format: ADME, organism-based; settings: in vivo; how it was run: as §1
# [9] = organism: Rattus norvegicus; assay: Tissue (heart) concentration of radioactivity at 30 min post-injection into Albino male CD rats with vehicle.; format: ADME, organism-based; settings: in vivo, 0.5 h; how it was run: as §3
# [10] = organism: Rattus norvegicus; assay: Tissue (heart) distribution in Albino male CD rats after 5 minutes expressed as percent of injected dose per gram of organ.; format: ADME, organism-based; settings: in vivo; how it was run: as §1
# [11] = molecular target: Translocator protein (Rattus norvegicus) (UniProt P16257); assay: Tissue (liver) concentration of radioactivity at 30 min post-injection into Albino male CD rats after pretreatment with cold PK 11195.; format: functional, tissue-based; how it was run: as §3
# [12] = organism: Rattus norvegicus; assay: Tissue (pituitary) distribution in Albino male CD rats after 60 minutes expressed as percent of injected dose per gram of organ.; format: ADME, organism-based, Pituitary gland; settings: in vivo, 1 h; how it was run: as §2
# [13] = organism: Rattus norvegicus; assay: Tissue (liver) distribution in Albino male CD rats after 5 minutes expressed as percent of injected dose per gram of organ.; format: ADME, organism-based; settings: in vivo; how it was run: as §2
# [14] = organism: Rattus norvegicus; assay: Tissue (lung) distribution in Albino male CD rats after 90 minutes expressed as percent of injected dose per gram of organ.; format: ADME, organism-based; settings: in vivo, 1.5 h; how it was run: as §2
# [15] = organism: Rattus norvegicus; assay: Tissue (adrenal gland) concentration of radioactivity at 30 min post-injection into Albino male CD rats with vehicle.; format: ADME, organism-based; settings: in vivo, 0.5 h; how it was run: as §3
# [16] = organism: Rattus norvegicus; assay: Tissue (plasma) distribution in Albino male CD rats after 5 minutes expressed as percent of injected dose per gram of organ.; format: ADME, organism-based; settings: in vivo; how it was run: as §2
# [17] = organism: Rattus norvegicus; assay: Tissue (heart) distribution in Albino male CD rats after 60 minutes expressed as percent of injected dose per gram of organ.; format: ADME, organism-based; settings: in vivo, 1 h; how it was run: as §1
# [18] = organism: Rattus norvegicus; assay: Tissue (lung) distribution in Albino male CD rats after 60 minutes expressed as percent of injected dose per gram of organ.; format: ADME, organism-based; settings: in vivo, 1 h; how it was run: as §2
# [19] = organism: Rattus norvegicus; assay: Tissue (kidney) distribution in Albino male CD rats after 5 minutes expressed as percent of injected dose per gram of organ.; format: ADME, organism-based; settings: in vivo; how it was run: as §1
# [20] = organism: Rattus norvegicus; assay: Tissue (testicle) distribution in Albino male CD rats after 30 minutes expressed as percent of injected dose per gram of organ.; format: ADME, organism-based; settings: in vivo, 0.5 h; how it was run: as §2
# [21] = organism: Rattus norvegicus; assay: Tissue (kidney) distribution in Albino male CD rats after 90 minutes expressed as percent of injected dose per gram of organ.; format: ADME, organism-based; settings: in vivo, 1.5 h; how it was run: as §1
# [22] = organism: Rattus norvegicus; assay: Tissue (spleen) distribution in Albino male CD rats after 90 minutes expressed as percent of injected dose per gram of organ.; format: ADME, organism-based; settings: in vivo, 1.5 h
# [23] = organism: Rattus norvegicus; assay: Tissue (cortex) distribution in Albino male CD rats after 5 minutes expressed as percent of injected dose per gram of organ.; format: ADME, organism-based; settings: in vivo; how it was run: as §1
# [24] = organism: Rattus norvegicus; assay: Tissue (adrenal gland) distribution in Albino male CD rats after 30 minutes expressed as percent of injected dose per gram of organ.; format: ADME, organism-based; settings: in vivo, 0.5 h; how it was run: as §1
# [25] = organism: Rattus norvegicus; assay: Tissue (muscle) distribution in Albino male CD rats after 30 minutes expressed as percent of injected dose per gram of organ.; format: ADME, organism-based; settings: in vivo, 0.5 h; how it was run: as §2
# [26] = organism: Rattus norvegicus; assay: Tissue (plasma) distribution in Albino male CD rats after 15 minutes expressed as percent of injected dose per gram of organ.; format: ADME, organism-based; settings: in vivo, 0.25 h; how it was run: as §2
# [27] = organism: Rattus norvegicus; assay: Tissue (spleen) concentration of radioactivity at 30 min post-injection into Albino male CD rats with vehicle.; format: ADME, organism-based; settings: in vivo, 0.5 h
# How it was run: (§4)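 Blocking study in male albino CD rats, five per group. Immediately before the 11C radioligand (in saline, i.v. tail vein), rats received 30 µL tail-vein PK 11195 (5 mg/kg; 1.4-1.6 mg) in DMSO:EtOH 1:1, or vehicle. Rats were decapitated at 30 min. Tissues were dissected, washed, gamma-counted and weighed as in the biodistribution study. Results are %I.D./g.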
# [28] = organism: Rattus norvegicus; assay: Tissue (pituitary) distribution in Albino male CD rats after 30 minutes expressed as percent of injected dose per gram of organ.; format: ADME, organism-based, Pituitary gland; settings: in vivo, 0.5 h; how it was run: as §2
# [29] = organism: Rattus norvegicus; assay: Tissue (spleen) distribution in Albino male CD rats after 5 minutes expressed as percent of injected dose per gram of organ.; format: ADME, organism-based; settings: in vivo; how it was run: as §2
# [30] = molecular target: Translocator protein (Rattus norvegicus) (UniProt P16257); assay: Tissue (kidney) concentration of radioactivity at 30 min post-injection into Albino male CD rats after pretreatment with cold PK 11195.; format: functional, tissue-based; how it was run: as §3
# [31] = organism: Rattus norvegicus; assay: Tissue (cortex) distribution in Albino male CD rats after 15 minutes expressed as percent of injected dose per gram of organ.; format: ADME, organism-based; settings: in vivo, 0.25 h; how it was run: as §1
# [32] = organism: Rattus norvegicus; assay: Tissue (kidney) distribution in Albino male CD rats after 15 minutes expressed as percent of injected dose per gram of organ.; format: ADME, organism-based; settings: in vivo, 0.25 h; how it was run: as §1
# [33] = organism: Rattus norvegicus; assay: Tissue (adrenal gland) distribution in Albino male CD rats after 15 minutes expressed as percent of injected dose per gram of organ.; format: ADME, organism-based; settings: in vivo, 0.25 h; how it was run: as §1
# [34] = organism: Rattus norvegicus; assay: Tissue (muscle) distribution in Albino male CD rats after 60 minutes expressed as percent of injected dose per gram of organ.; format: ADME, organism-based; settings: in vivo, 1 h; how it was run: as §2
# [35] = organism: Rattus norvegicus; assay: Tissue (pituitary) concentration of radioactivity at 30 min post-injection into Albino male CD rats with vehicle.; format: ADME, organism-based, Pituitary gland; settings: in vivo, 0.5 h; how it was run: as §4
# [36] = organism: Rattus norvegicus; assay: Tissue (cerebellum) distribution in Albino male CD rats after 15 minutes expressed as percent of injected dose per gram of organ.; format: ADME, organism-based; settings: in vivo, 0.25 h; how it was run: as §1
# [37] = organism: Rattus norvegicus; assay: Tissue (lung) distribution in Albino male CD rats after 15 minutes expressed as percent of injected dose per gram of organ.; format: ADME, organism-based; settings: in vivo, 0.25 h; how it was run: as §2
# [38] = organism: Rattus norvegicus; assay: Tissue (cortex) concentration of radioactivity at 30 min post-injection into Albino male CD rats with vehicle.; format: ADME, organism-based; settings: in vivo, 0.5 h; how it was run: as §3
# [39] = organism: Rattus norvegicus; assay: Tissue (spleen) distribution in Albino male CD rats after 60 minutes expressed as percent of injected dose per gram of organ.; format: ADME, organism-based; settings: in vivo, 1 h
# [40] = organism: Rattus norvegicus; assay: Tissue (cortex) distribution in Albino male CD rats after 30 minutes expressed as percent of injected dose per gram of organ.; format: ADME, organism-based; settings: in vivo, 0.5 h; how it was run: as §1
# Chain of Translocator protein (Rattus norvegicus) (P16257 whole entry, looked up): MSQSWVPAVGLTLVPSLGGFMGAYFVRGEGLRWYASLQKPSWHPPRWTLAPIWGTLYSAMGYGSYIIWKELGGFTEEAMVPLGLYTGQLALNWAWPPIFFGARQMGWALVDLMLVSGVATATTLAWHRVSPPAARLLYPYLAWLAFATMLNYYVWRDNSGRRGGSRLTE
compound,measurement,setting,value
CCC(C)N(C)C(=O)c1nc2ccccc2c(-c2ccccc2F)c1C (stereo not given),I.D./g,[1],0.18%
same,I.D./g,[2],0.06%
same,I.D./g,[3],0.39%
same,I.D./g,[4],> 0.04%
same,I.D./g,[5],0.05%
same,I.D./g,[6],0.31%
same,I.D./g,[7],2.37%
same,I.D./g,[8],0.11%
same,I.D./g,[9],0.35%
same,I.D./g,[10],0.68%
same,I.D./g,[11],< 0.45%
same,I.D./g,[12],0.14%
same,I.D./g,[13],0.41%
same,I.D./g,[14],1.55%
same,I.D./g,[15],1.79%
same,I.D./g,[16],0.11%
same,I.D./g,[17],0.6%
same,I.D./g,[18],1.77%
same,I.D./g,[19],0.41%
same,I.D./g,[20],0.09%
same,I.D./g,[21],0.46%
same,I.D./g,[22],0.71%
same,I.D./g,[23],0.1%
same,I.D./g,[24],2.78%
same,I.D./g,[25],0.1%
same,I.D./g,[26],0.09%
same,I.D./g,[27],0.28%
same,I.D./g,[28],0.12%
same,I.D./g,[29],0.34%
same,I.D./g,[30],0.12%
same,I.D./g,[31],0.11%
same,I.D./g,[32],0.73%
same,I.D./g,[33],2.53%
same,I.D./g,[34],0.07%
same,I.D./g,[35],0.09%
same,I.D./g,[36],0.11%
same,I.D./g,[37],2.25%
same,I.D./g,[38],0.05%
same,I.D./g,[39],0.65%
same,I.D./g,[40],0.1%

# Source: ChEMBL document CHEMBL1134346, “Labeling and evaluation of N-[11C]methylated quinoline-2-carboxamides as potential radioligands for visualization of peripheral benzodiazepine receptors” (J Med Chem, 2001)
